Converted amounts (≈) assume the structure as drawn. “And” between values parts separate entries of the source, which are not always exact repeats. Equal entries are not always repeated. Where only a bound is given, the exact number is not on record here.

These results are taken from ChEMBL document CHEMBL1145964, “Antineoplastic agents. 487. Synthesis and biological evaluation of the antineoplastic agent 3,4-methylenedioxy-5,4'-dimethoxy-3'-amino-Z-stilbene and derived amino acid amides” (J Med Chem, 2003).

Test [1] concerns MCF7. As to the kind of experiment: Inhibitory activity against breast MCF-7 cell line. It is filed as functional. The conditions noted are these: Homo sapiens.
For test [2], the system named is Tubulin. As to the kind of experiment: Inhibitory activity against tubulin (1.0 mg/mL) assembly was determined. The conditions noted are these: Homo sapiens.
Test [3] concerns MCF7. The test is described as follows: Mitotic index in MCF-7 breast cancer cells was determined. It is filed as functional, Homo sapiens.
Test [4] addresses Tubulin alpha chain (Sus scrofa) (UniProt P02550). The test is described as follows: Percent inhibitory activity (100 uM) against colchicine binding to tubulin […]. To be noted: Homo sapiens. In outline: (§1)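 Cell-free colchicine-binding test: reaction mixtures held 1.0 µM tubulin, 5.0 µM [³H]colchicine and inhibitor at the stated level; percent inhibition of radiolabel binding recorded.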

A short description of test [5]: Inhibitory activity against lung NSC NCI-H460 cell line. To be noted: Homo sapiens. It is filed as functional.
Test [6] is described as follows: Inhibitory activity against CNS SF-295 cell line. It is filed as functional. The conditions noted are these: Homo sapiens.
The nature of test [7]: Inhibitory activity against colon KM2OL2 cell line. It is filed as functional. The conditions noted are these: Homo sapiens.
Test [8] can be described thus: Inhibitory activity against prostate DU145 cell line. It is filed as functional. The conditions noted are these: Homo sapiens, DU-145.
Test [9] relates to P388. As to the kind of experiment: Inhibitory activity against leukemia P388 cell line. It is filed as functional. The conditions noted are these: Mus musculus, read-out: ED50 (the source's name).
The nature of test [10]: Inhibitory activity against pancreatic BXPC-3 cell line. To be noted: Homo sapiens. It is filed as functional.
For test [11], the species on record is Mus musculus. The test is described as follows: Inhibitory activity against murine colon 26 adenocarcinoma cell. It is filed as functional.
The target in test [12] is Tubulin alpha chain (Sus scrofa) (UniProt P02550). As to the kind of experiment: Percent inhibitory activity (5 uM) against colchicine binding to […]. The conditions noted are these: Homo sapiens.
Chain of Tubulin alpha chain (Sus scrofa) (P02550 whole entry, looked up): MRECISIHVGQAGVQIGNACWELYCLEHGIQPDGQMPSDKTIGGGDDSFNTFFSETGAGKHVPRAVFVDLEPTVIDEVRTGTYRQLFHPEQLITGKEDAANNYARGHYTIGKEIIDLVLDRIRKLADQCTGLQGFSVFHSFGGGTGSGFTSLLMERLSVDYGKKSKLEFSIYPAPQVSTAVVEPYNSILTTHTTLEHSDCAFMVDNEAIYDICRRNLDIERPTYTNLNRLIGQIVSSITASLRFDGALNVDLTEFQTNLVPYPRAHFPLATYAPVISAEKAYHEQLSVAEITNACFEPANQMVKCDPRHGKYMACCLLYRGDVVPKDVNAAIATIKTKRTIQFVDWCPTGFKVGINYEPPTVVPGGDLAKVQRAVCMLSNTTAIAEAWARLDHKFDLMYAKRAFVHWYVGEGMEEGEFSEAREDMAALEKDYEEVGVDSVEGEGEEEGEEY
Test [13] shares this target. As to the kind of experiment: Percent inhibitory activity (5 uM) against colchicine binding to tubulin […]. The conditions noted are these: Homo sapiens. The essentials:
(§2)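 Binding of [³H]colchicine to purified tubulin, not a cell assay: reaction mixtures held 1.0 µM tubulin, 5.0 µM [³H]colchicine and test compound at 2 or 5 µM as indicated. Read-out is percent inhibition of colchicine binding.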

For test [14] the target is unchanged. As to the kind of experiment: Percent inhibitory activity (2 uM) against colchicine binding to tubulin […]. The conditions noted are these: Homo sapiens. The essentials:
as §2

Test [15] is described as follows: Inhibitory activity against prostate DU145. It is filed as functional. To be noted: Homo sapiens, DU-145, Prostate gland.
Test [16] can be described thus: Inhibitory activity against pancreatic cell line BXPC-3. It is filed as functional. The conditions noted are these: Homo sapiens.
Test [17] has as its system MCF7. As to the kind of experiment: Inhibitory activity against breast cancer cell line MCF-7. It is filed as functional. To be noted: Homo sapiens.
Test [18] relates to Tubulin. The test is described as follows: Inhibitory activity against tubulin (1.0 mg/mL) assembly was determined. To be noted: Homo sapiens. The source holds these as a separate data set.
For test [19], the target named is Tubulin alpha chain (Sus scrofa) (UniProt P02550). The test is described as follows: Percent inhibitory activity (20 uM) against colchicine binding to tubulin […]. To be noted: Homo sapiens. In outline:
as §1

In the case of `COc1ccc(/C=C\c2cc(OC)c3c(c2)OCO3)cc1NC(=O)C(N)Cc1ccccc1` (stereo not given), the GI50 (usually the concentration giving 50% growth inhibition) is 0.044 µg/mL (≈ 0.0985 µM) in test [1]; 0.044 µg/mL (≈ 0.0985 µM) in test [5]; 1.7 µg/mL (≈ 3.81 µM) in test [6]; 0.034 µg/mL (≈ 0.0761 µM) in test [7]; 0.04 µg/mL (≈ 0.0896 µM) in test [8]; 0.2 µg/mL (≈ 0.448 µM) in [10]. The IC50 – broadly, the midpoint of a concentration-inhibition curve – in [2] was > 40 µM. Also, the Mitotic index in test [3] came out at 52. Also, the inhibition (commonly how much of the control response was suppressed) in [4] came to 16%. Also, the EC50 in [9] came to 0.0585 µg/mL (≈ 0.131 µM).

Consider `COc1ccc(/C=C\c2cc(OC)c3c(c2)OCO3)cc1NC(=O)C(N)C(C)C` (stereo not given), for which the GI50 in test [1] is 0.037 µg/mL (≈ 0.0929 µM); in test [5] it was 0.064 µg/mL (≈ 0.161 µM); in [6] it was 0.055 µg/mL (≈ 0.138 µM); in test [7], 0.019 µg/mL (≈ 0.0477 µM); in [8], 0.036 µg/mL (≈ 0.0903 µM); in [10], 0.012 µg/mL (≈ 0.0301 µM). Besides, in [2], the IC50 is > 40 µM. Moreover, the Mitotic index in test [3] is 48. Moreover, the inhibition in test [4] was 14%. Further, the EC50 in test [9] was determined as 0.306 µg/mL (≈ 0.768 µM).

Turning to `COc1ccc(/C=C/c2cc(OC)c3c(c2)OCO3)cc1[N+](=O)[O-]`, the GI50 is > 10 µg/mL in test [1]; > 10 µg/mL in [5]; 4.6 µg/mL (≈ 14 µM) in [6]; > 10 µg/mL in test [7]; > 10 µg/mL in test [8]; > 10 µg/mL in test [10]. The EC50 in test [9] is > 10 µg/mL.

With `COc1ccc(/C=C\c2cc(OC)c(OC)c(OC)c2)cc1O` [COMBRETASTATIN A4], the IC50 worked out at 2.1 µM in [2] and 0.018 µM in test [11]. The same molecule came in with a Mitotic index in test [3] of 57.

For `COc1ccc(/C=C\c2cc(OC)c3c(c2)OCO3)cc1NC(=O)C(N)CS` (stereo not given), the GI50 in [1] is 0.05 µg/mL (≈ 0.124 µM); in test [5], 0.032 µg/mL (≈ 0.0795 µM); in test [6], 0.037 µg/mL (≈ 0.0919 µM); in [7], 0.055 µg/mL (≈ 0.137 µM); in test [8], 0.0046 µg/mL (≈ 0.0114 µM); in [10] it was 0.2 µg/mL (≈ 0.497 µM). For the same molecule, the IC50 in test [2] was > 40 µM. In test [3], this molecule yielded a Mitotic index of 42. Also, in test [4], the inhibition stood at 15%. Moreover, the EC50 in test [9] was 0.332 µg/mL (≈ 0.825 µM).

As for `COc1ccc(/C=C/c2cc(OC)c3c(c2)OCO3)cc1P(=O)([O-])O.[Na+]`, the GI50 turned out to be 0.045 µg/mL in test [1]; 0.41 µg/mL in [5]; 0.042 µg/mL in test [6]; 3.8 µg/mL in test [7]; 0.053 µg/mL in [8]; 2.1 µg/mL in [10]. The EC50 in test [9] came to 0.025 µg/mL.

With `COc1ccc(/C=C\c2cc(OC)c3c(c2)OCO3)cc1N` [listing 1 of 2 here], the inhibition in test [12] is 95%; in test [13], 94%; in [14], 84% and 87%.

With `COc1ccc(/C=C\c2cc(OC)c3c(c2)OCO3)cc1N` [listing 2 of 2 here], the results for the GI50 in [1] and in [5] were 0.0047 µg/mL (≈ 0.0157 µM) and 0.005 µg/mL (≈ 0.0167 µM), respectively. The molecule further returned an IC50 in test [2] of 3.1 µM.

For the molecule `COc1ccc(/C=C\c2cc(OC)c3c(c2)OCO3)cc1[N+](=O)[O-]`, the GI50 in test [5] was determined as 0.35 µg/mL (≈ 1.06 µM); in [6] it was 0.33 µg/mL (≈ 1 µM); in test [15], 0.64 µg/mL (≈ 1.94 µM); in test [7], 0.45 µg/mL (≈ 1.37 µM); in test [16], 0.38 µg/mL (≈ 1.15 µM); in test [17] it was 0.36 µg/mL (≈ 1.09 µM). The EC50 in test [9] amounted to 0.227 µg/mL (≈ 0.689 µM). In addition, the IC50 in [18] stood at 0.39 µM.

As to `COc1ccc(/C=C\c2cc(OC)c3c(c2)OCO3)cc1NC(=O)C(N)CO` (stereo not given), the GI50 is 0.017 µg/mL (≈ 0.044 µM) in test [1]; 0.042 µg/mL (≈ 0.109 µM) in test [5]; 0.049 µg/mL (≈ 0.127 µM) in test [6]; 0.019 µg/mL (≈ 0.0492 µM) in [7]; 0.014 µg/mL (≈ 0.0362 µM) in [8]; 0.027 µg/mL (≈ 0.0699 µM) in [10]. Further, the 50% inhibitory concentration (IC50) in test [2] is > 40 µM. Further, the Mitotic index in test [3] turned out to be 35. Also, the inhibition was 64% in test [4] and 22% in [19]. Besides, the EC50 in test [9] was determined as 0.172 µg/mL (≈ 0.445 µM).

As to `COc1ccc(/C=C\c2cc(OC)c(OC)c(OC)c2)cc1N`, 0.0051 µM corresponded to half-maximal inhibition in test [11] (IC50).

Turning to `COc1ccc(/C=C\c2cc(OC)c3c(c2)OCO3)cc1NC(=O)CN`, the concentration for 50% growth inhibition (GI50) in [1] was determined as 0.014 µg/mL (≈ 0.0393 µM); in [5] it was 0.0042 µg/mL (≈ 0.0118 µM); in test [6], 0.059 µg/mL (≈ 0.166 µM); in test [7], 0.012 µg/mL (≈ 0.0337 µM); in [8], 0.0028 µg/mL (≈ 0.00786 µM); in [10], 0.025 µg/mL (≈ 0.0702 µM). For the same molecule, the IC50 in test [2] is > 40 µM. This molecule registered a Mitotic index in [3] of 52. Also, the inhibition was 66% in test [4] and 31% in [19]. The EC50 in [9] stood at 0.0199 µg/mL (≈ 0.0558 µM).

Consider `COc1ccc(/C=C\c2cc(OC)c3c(c2)OCO3)cc1NC(=O)C(N)Cc1c[nH]c2ccccc12` (stereo not given), for which the GI50 was 0.035 µg/mL (≈ 0.0721 µM) in test [1]; 0.053 µg/mL (≈ 0.109 µM) in test [5]; 0.042 µg/mL (≈ 0.0865 µM) in [6]; 0.018 µg/mL (≈ 0.0371 µM) in [7]; 0.04 µg/mL (≈ 0.0824 µM) in test [8]; 0.044 µg/mL (≈ 0.0906 µM) in [10]. In test [2], the IC50 is > 40 µM. The Mitotic index in test [3] is on record as 57. Also, in test [4], the inhibition came out at 16%. The EC50 in test [9] stood at 0.0653 µg/mL (≈ 0.134 µM).

As to `COc1ccc(/C=C\c2cc(OC)c3c(c2)OCO3)cc1NC(=O)C(N)Cc1ccc(O)cc1` (stereo not given), the GI50 in test [1] worked out at 0.035 µg/mL (≈ 0.0757 µM); in [5] it was 0.012 µg/mL (≈ 0.0259 µM); in test [6], 0.0097 µg/mL (≈ 0.021 µM); in test [7], 0.022 µg/mL (≈ 0.0476 µM); in [8], 0.018 µg/mL (≈ 0.0389 µM); in test [10], 0.0067 µg/mL (≈ 0.0145 µM). Moreover, the IC50 in test [2] is > 40 µM. The Mitotic index in [3] was determined as 44. Further, in [4], the inhibition is 19%. The EC50 in test [9] was determined as 0.0475 µg/mL (≈ 0.103 µM).

As to `COc1ccc(/C=C\c2cc(OC)c3c(c2)OCO3)cc1O` [Combretastatin A-2], the 50% growth inhibitory concentration (GI50) is 0.0042 µg/mL (≈ 0.014 µM) in test [1]; 0.043 µg/mL (≈ 0.143 µM) in test [5]; 0.0083 µg/mL (≈ 0.0276 µM) in [6]; 0.47 µg/mL (≈ 1.57 µM) in test [7]; 0.0054 µg/mL (≈ 0.018 µM) in test [8]; 0.014 µg/mL (≈ 0.0466 µM) in test [10]. In addition, the inhibition is 92% in [13] and 79% in test [14]. The EC50 in test [9] amounted to 0.016 µg/mL (≈ 0.0533 µM).

Take `COc1ccc(/C=C\c2cc(OC)c3c(c2)OCO3)cc1N.Cl`: the GI50 in test [1] amounted to 0.0042 µg/mL; in [5], 0.0057 µg/mL; in test [6], 0.0082 µg/mL; in test [7], 0.035 µg/mL; in test [8], 0.0082 µg/mL; in [10], 0.075 µg/mL. In test [9], the EC50 is 0.0388 µg/mL.
